Screening results as filed in PubChem.
An excerpt weighted towards active compounds, which were near 2.3% of everything screened.
TRPC6 inh = mouse TRPC6 channel inhibitors, primary screen, cell-based, HEK293, membrane potential dye; Short transient receptor potential channel 6 (Mus musculus), Q61143; B-score at 10 µM; ACh-evoked depolarization; hits give low values; 1.1% of 310,000 active; AID 2553, 2010;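 active means B-score under library mean minus 3 SD, initial fluorescence not abnormally high, positive integrated signal ratio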;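 further: B-score derived from integrated fluorescence ratio over the kinetic read; more negative B-score means stronger inhibition of depolarization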
Target sequence (Q61143 whole entry, looked up): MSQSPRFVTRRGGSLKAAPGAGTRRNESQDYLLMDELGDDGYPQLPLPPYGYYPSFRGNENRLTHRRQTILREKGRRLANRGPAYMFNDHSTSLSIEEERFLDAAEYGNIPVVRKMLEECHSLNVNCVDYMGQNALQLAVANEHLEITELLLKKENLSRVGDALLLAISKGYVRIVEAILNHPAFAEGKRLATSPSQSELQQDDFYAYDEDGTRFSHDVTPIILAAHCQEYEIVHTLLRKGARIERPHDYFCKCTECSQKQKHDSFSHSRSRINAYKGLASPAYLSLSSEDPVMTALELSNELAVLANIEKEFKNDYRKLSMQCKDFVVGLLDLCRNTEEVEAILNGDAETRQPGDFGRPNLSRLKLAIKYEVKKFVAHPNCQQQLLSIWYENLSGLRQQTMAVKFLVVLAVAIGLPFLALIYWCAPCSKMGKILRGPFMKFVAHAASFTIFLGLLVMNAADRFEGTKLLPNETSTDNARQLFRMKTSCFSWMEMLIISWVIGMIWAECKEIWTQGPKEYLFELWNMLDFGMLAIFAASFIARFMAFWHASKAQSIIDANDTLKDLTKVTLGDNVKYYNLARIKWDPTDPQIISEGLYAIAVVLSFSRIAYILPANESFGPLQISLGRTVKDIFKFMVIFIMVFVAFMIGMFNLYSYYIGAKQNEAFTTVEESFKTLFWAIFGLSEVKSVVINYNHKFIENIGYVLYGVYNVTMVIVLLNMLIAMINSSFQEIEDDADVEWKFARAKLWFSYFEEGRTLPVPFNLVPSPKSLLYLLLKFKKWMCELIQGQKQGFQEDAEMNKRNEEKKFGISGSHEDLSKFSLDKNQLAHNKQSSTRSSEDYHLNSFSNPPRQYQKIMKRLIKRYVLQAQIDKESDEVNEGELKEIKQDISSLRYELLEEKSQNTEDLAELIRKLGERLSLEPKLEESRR
TRPC4 agonist = activators of mouse TRPC4 channel, primary screen, Fluo4 calcium, HEK293 TRPC4beta/mu-opioid cells; Short transient receptor potential channel 4 (Mus musculus), Q9QUQ5; Fluo4 calcium fluorescence; hits give high values; B-score at 10 µM; 0.49% of 310,000 active;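 active means B-score above 5 SD of library B-scores, and initial fluorescence ratio not above library mean plus 5 SD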;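 further: positive B-score marks a calcium rise read as TRPC4 activation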
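Material: TRPC4beta and mu-opioid receptor HEK293 stable cells | Incubation: 45 min room-temperature Fluo4 loading, 110 s read | Detection: Kinetic Fluo4 calcium fluorescence | Measure: Integrated baseline-normalised fluorescence ratio, converted to per-well B score | Benchmarks: Low control buffer alone, high control maximal DAMGO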
TRPC6 act = mouse TRPC6 channel activators, primary screen, cell-based, HEK293, membrane potential dye | AID 2550, 2010 | 0.13% of 310,000 active | Short transient receptor potential channel 6 (Mus musculus), Q61143 | B-score at 10 µM | HEK293-TRPC6 membrane potential dye fluorescence; hits give high values;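 active means B-score of the integrated fluorescence ratio above library mean plus 3 SD, and starting fluorescence ratio within library mean plus 5 SD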;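 further: higher score means more depolarization so channel activation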
TRPC4 PAM = positive allosteric modulators of TRPC4, primary screen, cell-based, mouse TRPC4beta, HEK293 mu-opioid, Fluo-4 calcium; Short transient receptor potential channel 4 (Mus musculus), Q9QUQ5; DAMGO EC20, Fluo-4 Ca2+ flux; hits give high values; B-score at 10 µM; 0.42% of 310,000 active;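 active means B-score of calcium response area above 5 SD of library B-scores, with initial fluorescence ratio within 5 SD of library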
TRPC4 block = inhibitors of mouse TRPC4 channel, primary screen, Fluo4 calcium, HEK293 TRPC4beta/mu-opioid cells; Short transient receptor potential channel 4 (Mus musculus), Q9QUQ5; DAMGO-evoked Fluo4 calcium flux; hits give low values; B-score at 10 µM; 0.39% of 300,000 active; AID 2247, 2010;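 active means B-score over 3 SD under the library average, no early fluorescence shift, positive overall ratio signal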
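Assay system – HEK293 line stably carrying TRPC4beta and mu-opioid receptor · Doses – single dose · Detection – Fluo4 calcium-dye fluorescence, kinetic read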
TRPC4 sel inh 2 = second selectivity test of TRPC6 inhibitors: effect on mouse TRPC4. shares compounds with TRPC6 inh. HEK293 TRPC4/MOR, membrane potential dye fluorescence; channel activated by saturating DAMGO dose. inhibition, % at 10 µM. 42% of 920 active. AID 2776;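 active means compounds whose fluorescence signal differed from control wells by over 3 SD, either direction, in both duplicate plates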
TRPC4 spec = mouse TRPC4 modulation by TRPC6 hits, confirmation, selectivity assay for TRPC6 inhibitor project, cell-based, HEK293 TRPC4/mu-opioid, membrane potential dye; shares compounds with TRPC6 inh; membrane potential fluorescence; activity change, negative = inhibition, % at 10 µM; 61% of 920 active; AID 2777, 2010;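 active means rise or fall in signal beyond 3 SD of buffer-only wells in both replicate plates, either sign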;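 further: integrated kinetic ratio of fluorescence range over baseline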
HEK293 MPD ctr 2-1 = nonspecific membrane potential effects, parental HEK293, confirmation, counter-screen for TRPC6 inhibitor project, cell-based, second counter screen. AID 2779, 2010. shares compounds with TRPC6 inh. 31% of 920 active. parental HEK293 membrane potential dye fluorescence; maximal acetylcholine challenge after compound addition. signal change vs control, % at 10 µM;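 active means membrane potential signal moving either way by over 3 SD of the maximum-effect control, in both duplicate plates, meaning non-specific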
HEK293 MPD ctr-1 = membrane potential modulation in parental HEK293, confirmation, counter-screen for TRPC6 inhibitor project, cell-based; shares compounds with TRPC6 inh; parental HEK293 membrane potential dye fluorescence; membrane potential signal change, % at 10 µM; 60% of 920 active; AID 2780, 2010;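 active means membrane potential signal shifting up or down by more than 3 SD of buffer-only wells, on both duplicate plates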
HEK293 MPD ctr-2 = parental HEK293 membrane potential modulation, confirmation, counter-screen for TRPC6 modulator project, cell-based. AID 488924, 2010. 51% of 2,400 active. membrane potential signal change, % at 10 µM. membrane potential dye fluorescence. shares compounds with TRPC6 inh;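 active means membrane potential signal moves up or down beyond 5 SD from buffer-only wells, on both duplicate plates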
HEK293 MPD ctr 2-2 = parental HEK293 nonspecific activity of TRPC6 modulators, second screen. shares compounds with TRPC6 inh. membrane potential dye fluorescence; after compound, maximal acetylcholine stimulation. inhibition, % at 10 µM. 14% of 2,400 active;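 active means membrane potential signal drops by more than 5 SD from the mean control signal, in both duplicate plates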
TRPC4/MOR mod = TRPC4 modulation by TRPC6 hit compounds, confirmation, selectivity assay for TRPC6 modulator project, cell-based, HEK293 TRPC4/mu-opioid, membrane potential dye, mouse | percent change from control (negative = decrease, positive = increase), % at 10 µM | membrane potential fluorescence | 69% of 2,400 active | shares compounds with TRPC6 inh;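 active means membrane potential signal moved up or down beyond 5 SD of buffer control wells, in both duplicate plates, actives on both sides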
TRPC4 ctr inh 2 = second check of whether TRPC6 modulators also affect mouse TRPC4; HEK293 TRPC4/mu-opioid, membrane potential dye fluorescence; stimulated with maximal-effect DAMGO; shares compounds with TRPC6 inh; inhibition, % at 10 µM; 55% of 2,400 active; AID 488928;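 active means drop in membrane potential signal beyond 5 SD of the control wells in both duplicate plates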;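 further: TRPC4 counter screen for TRPC6 hits run under conditions tuned for TRPC6 not TRPC4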
TRPC6 inh conf = mouse TRPC6 channel inhibitors, confirmation, HEK293 cells, membrane potential dye, duplicate. ACh-evoked depolarization. inhibition, % at 10 µM. AID 488960, 2010. shares compounds with TRPC6 inh. 43% of 3,300 active;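 active means fluorescence ratio falls more than 5 SD below the full-stimulation control mean, in both duplicate runs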;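 further: integrated fluorescence ratio of peak minus minimum over baseline after agonist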
TRPC6 act confirm = mouse TRPC6 channel activators, confirmation, HEK293 cells, membrane potential dye, duplicate; shares compounds with TRPC6 inh; HEK293-TRPC6 membrane potential dye fluorescence, FDSS; activation, % at 10 µM; 11% of 2,800 active; AID 488961, 2010;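 active means ratio signal rise beyond 5 SD above unstimulated control wells' mean, seen in both duplicate runs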
Numbers stand for hits; i = inactive; nt = not tested or not shown; ! = not confirmed by another sample.

SMILES	TRPC6 inh	TRPC4 agonist	TRPC6 act	TRPC4 PAM	TRPC4 block	HEK293 MPD ctr-2	HEK293 MPD ctr 2-2	TRPC4/MOR mod	TRPC4 ctr inh 2	TRPC6 inh conf	TRPC6 act confirm	others
O=C(O)c1ccccc1N/N=C/c1cc(Br)cc(Br)c1O	-6.5	i	i	i	-9	i	i	-11%	74%	i	i
CN(C)CCN(Cc1ccco1)C(=O)c1oc2ccccc2c1NC(=O)COc1ccccc1	-5.65	i	i	i	i	90.5%	i	i	85.0%	55.0%	i
CC(C)Cc1nnc(NC(=O)c2cc([N+](=O)[O-])ccc2N2CCOCC2)s1	-5.2	i	i	i	i	i	i	i	i	i	i
COc1cccc(NC(=O)n2ncc3c(C)cccc32)c1	i	i	i	i	i	nt	nt	nt	nt	nt	nt
CCOc1cccc2sc(N(CCN(CC)CC)C(=O)c3cccc([N+](=O)[O-])c3)nc12	-5.02	i	i	i	i	i	i	-10.5%	62.5%	i	nt
Cc1cc(/C=N/NC(N)=S)c(C)n1-c1ccc(Cl)c(Cl)c1	i	i	i	i	i	nt	nt	nt	nt	nt	nt
CCn1c(NCc2cc(Cl)ccc2O)nc2ccccc21	i	i	i	i	i	nt	nt	nt	nt	nt	nt
CCNCCC(=O)N1c2ccccc2Sc2ccc(C(F)(F)F)cc21	-6.1	i	i	i	i	i	94%	9.0%	42%	84%	nt
Cc1ccc(CNC(=O)c2cc3c(s2)CN(Cc2ccccc2)C3)cc1	i	i	i	i	i	nt	nt	nt	nt	nt	nt
CC(O)(C#CCN1CCCC1)c1ccccc1 (centres undefined)	i	i	i	i	i	nt	nt	nt	nt	nt	nt
CC(C)Cc1nc(N2CCN(C(=O)c3ccco3)CC2)c(C#N)c2c1CCCC2	i	i	i	i	i	nt	nt	nt	nt	nt	nt
Cc1cc2c(c(SCC#N)n1)C(=O)OC2	i	i	i	i	i	nt	nt	nt	nt	nt	nt
CCc1ccc(OCC(=O)NNC(=S)NC(=O)C2CCCCC2)c(Br)c1	i	i	i	i	i	nt	nt	nt	nt	nt	nt
COc1ccc(-c2csc(N(CCCN(C)C)C(=O)c3ccccc3C)n2)cc1	-8.9	i	i	i	i	nt	nt	nt	nt	62%	i	TRPC4 sel inh 2=43%;TRPC4 spec=i;HEK293 MPD ctr 2-1=i;HEK293 MPD ctr-1=i
COc1ccc(S(=O)(=O)N2CCc3cc(OC)c(OC)cc3C2)cc1	-7.09	i	i	i	i	nt	nt	nt	nt	i	i	TRPC4 sel inh 2=i;TRPC4 spec=i;HEK293 MPD ctr 2-1=i;HEK293 MPD ctr-1=i
Cc1c(O)c(CN2CCCC2)cc2c3c(c(=O)oc12)CCC3	-5	i	i	i	i	-254%	i	-46%	i	i	i
CN(C)CCN(C(=O)c1ccco1)c1nc2cc3c(cc2s1)OCCO3	-5.32	i	i	i	i	-135.5%	i	-40.5%	88.0%	60.0%	i
O=C(c1cccs1)N1CCCC(c2nc3c(nnn3Cc3ccc(F)cc3)c(=O)[nH]2)C1 (centres undefined)	-7.5	i	i	i	i	nt	nt	nt	nt	i	i	TRPC4 sel inh 2=i;TRPC4 spec=i;HEK293 MPD ctr 2-1=i;HEK293 MPD ctr-1=i
Cc1cc(NC(=O)CNCC(c2ccccc2)N(C)C)c([N+](=O)[O-])cc1C (centres undefined)	-9.4	i	i	i	i	nt	nt	nt	nt	i	i	TRPC4 sel inh 2=64%;TRPC4 spec=-12%;HEK293 MPD ctr 2-1=i;HEK293 MPD ctr-1=-151%
CN(C)CCCN(C(=O)c1ccc(S(=O)(=O)N(C)C)cc1)c1nc2cc3c(cc2s1)OCO3	-5.01	i	i	i	i	i	i	-13.5%	55.0%	i	i
CCC(=O)N1CCc2cc(OC)c(OC)cc2C1COc1ccc(C(=O)OC)cc1 (centres undefined)	i	i	i	i	i	nt	nt	nt	nt	nt	nt
Cc1cc(NC(=O)c2cccc(S(=O)(=O)N3CCC(C)CC3)c2)no1	i	i	i	i	i	nt	nt	nt	nt	nt	nt
COc1ccc2c(c1)S/C(=C\C(=O)c1ccncc1)N2C	-5.9	i	i	i	i	100%	i	-67%	34%	i	i
O=C(c1ccccc1N1CCOCC1)N1CCCC(Nc2ccc(F)cc2)C1 (centres undefined)	i	i	i	i	i	nt	nt	nt	nt	nt	nt
NS(=O)(=O)c1ccc(CCNC(=O)NC2(C(F)(F)F)Oc3ccccc3O2)cc1	-5.7	i	i	i	i	i	i	i	i	i	i
CC1CCCC(C)N1C(=O)CSc1nc2c(c(=O)n(C)c(=O)n2C)n1C (centres undefined)	i	i	i	i	i	nt	nt	nt	nt	nt	nt
